Calls of active or inactive are those of the source. No cut-off for these calls is given here.
Columns and labels:
[1] = Inhibition of sheep brain dynamin 1 GTPase activity by malachite green GTPase assay; set-up: species or system Ovis aries
How it was run: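 Buffer: 5 mM Tris pH 7.4, 10 mM NaCl, 2 mM Mg2+, 0.05% Tween 80, leupeptin, PMSF. GTP 0.3 mM, 30 min at 37 °C. Stopped with EDTA, malachite green added, A650 read against a phosphate standard. IC50 is the mean of at least three experiments in duplicate.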

Ovis aries [2] = species on record: Ovis aries; assay: Inhibition of sheep brain dynamin 1 GTPase activity at 300 uM by malachite green GTPase assay
Dynamin-2 (Homo sapiens) [3] = biological target: T1, Dynamin-2 (Homo sapiens) (UniProt P50570); assay: Inhibition of dynamin 2-mediated endocytosis internalization of Texas red-transferrin in human U2OS cells at 100 uM pretreated for 30 mins; format: cell-based
T1 sequence (whole entry): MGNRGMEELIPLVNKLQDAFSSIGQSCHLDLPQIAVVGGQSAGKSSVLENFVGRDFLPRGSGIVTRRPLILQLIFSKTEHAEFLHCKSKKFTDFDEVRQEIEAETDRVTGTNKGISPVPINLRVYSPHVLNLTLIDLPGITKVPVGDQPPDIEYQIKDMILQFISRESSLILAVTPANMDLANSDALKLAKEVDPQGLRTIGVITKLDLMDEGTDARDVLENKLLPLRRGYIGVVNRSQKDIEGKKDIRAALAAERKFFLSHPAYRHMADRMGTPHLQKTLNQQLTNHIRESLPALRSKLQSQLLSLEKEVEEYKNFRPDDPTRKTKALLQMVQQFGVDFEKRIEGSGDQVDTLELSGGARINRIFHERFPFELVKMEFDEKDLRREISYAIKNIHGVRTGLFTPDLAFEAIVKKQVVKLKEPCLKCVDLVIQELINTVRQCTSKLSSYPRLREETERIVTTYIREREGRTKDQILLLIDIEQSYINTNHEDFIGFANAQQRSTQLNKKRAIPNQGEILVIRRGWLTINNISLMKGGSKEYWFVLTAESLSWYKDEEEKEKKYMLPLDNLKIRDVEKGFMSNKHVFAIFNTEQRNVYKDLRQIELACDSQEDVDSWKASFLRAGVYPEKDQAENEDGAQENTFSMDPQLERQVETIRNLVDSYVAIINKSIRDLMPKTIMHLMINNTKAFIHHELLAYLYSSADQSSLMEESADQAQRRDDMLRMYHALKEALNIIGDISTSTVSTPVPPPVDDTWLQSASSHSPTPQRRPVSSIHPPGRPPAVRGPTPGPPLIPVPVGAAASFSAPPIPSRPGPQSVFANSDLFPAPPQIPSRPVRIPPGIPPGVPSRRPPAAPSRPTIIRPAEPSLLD
How it was run: (§1)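 U2OS cells in DMEM/10% FCS on fibronectin-coated wells, serum-starved overnight (16 h). Preincubated 30 min with drug or vehicle, then Tf-Texas Red 4 µg/mL for 8 min at 37 °C. Ice-cold acid wash (0.2 M acetic acid/0.5 M NaCl, pH 2.8) strips surface Tf. Cells fixed in 4% PFA and DAPI-stained, and internalized Tf-TxR imaged by fluorescence microscopy. Final DMSO at most 1%.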

U2OS = assay: Toxicity against human U2OS cells assessed as effect on cell morphology after 30 mins; format: cell-based; details: 0.5 h
Ovis aries [4] = species on record: Ovis aries; assay: Uncompetitive inhibition of sheep brain dynamin 1 GTPase activity using variable GTP level by kinetic assay; format: tissue-based
How it was run: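 Malachite green Pi release assay with PS-stimulated sheep brain dynamin I (20 nM) at 37 °C for 30 min, with GTP substrate varied in the presence of inhibitor. Vmax and Km were obtained by nonlinear Michaelis–Menten fitting, then the data were replotted as Lineweaver–Burk to assign the inhibition mode.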

Dynamin-2 (Homo sapiens) [5] = biological target: T1, Dynamin-2 (Homo sapiens); assay: Inhibition of dynamin 2-mediated endocytosis internalization of Texas red-transferrin in human U2OS cells at 30 uM pretreated for 30 mins; format: cell-based; how it was run: as §1
[6] = Toxicity against human fibroblasts assessed as cell viability at 10 uM by trypan blue exclusion method; format: cell-based, Fibroblast; details: read-out: Activity
How it was run: (§2)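 Cells seeded at 1 × 10⁵ per 10 cm dish. From 24 h after seeding, exposed continuously for 7 days to drug (10 µM) or 0.5% DMSO vehicle. Floating and adherent cells collected, and viability scored by Trypan Blue exclusion on an automated analyzer. Cell lines: hTert breast stromal fibroblasts, two primary skin fibroblast lines, a primary myoblast line, NIH3T3.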

[7] = Toxicity against mouse NIH/3T3 cells assessed as cell viability at 10 uM by trypan blue exclusion method; format: cell-based, NIH3T3; details: read-out: Activity; how it was run: as §2

| Compound | IC50 [1] [µM] | inhibition (Ovis aries [2]) | further results |
| --- | --- | --- | --- |
| Cc1c(/C=C(\C#N)C(=O)NC2CCCCC2)c2ccccc2n1CCN(C)C | 300 |  |  |
| Cc1[nH]c2ccccc2c1/C=C(\C#N)C(=O)NCc1ccccc1 |  | inactive |  |
| Cc1c(C=O)c2ccccc2n1CCCN(C)C |  | inactive |  |
| CN(C)CCn1cc(CCC(=O)O)c2ccccc21 | 131 |  |  |
| CN(C)CCn1ccc2ccccc21 | 300 |  |  |
| COc1ccc(CNC(=O)/C(C#N)=C/c2c(C)[nH]c3ccccc23)cc1 |  | inactive |  |
| CN(C)CCCn1cc(CC(=O)O)c2ccccc21 |  | inactive |  |
| Cc1[nH]c2ccccc2c1/C=C(\C#N)C(=O)NC1CCCCC1 |  | inactive |  |
| Cc1c(/C=C(\C#N)C(=O)NC2CCCCC2)c2ccccc2n1CCCN(C)C | 300 |  |  |
| Cc1c(C=O)c2ccccc2n1CCN(C)C |  | inactive |  |
| CN1CCCC1CCn1cc(C2=C(c3c[nH]c4ccccc34)C(=O)NC2=O)c2ccccc21 (centres undefined) | 100 |  |  |
| Cc1cc2ccccc2n1CCN(C)C | 300 |  |  |
| CCCNC(=O)/C(C#N)=C/c1c(C)[nH]c2ccccc12 |  | inactive |  |
| CCCCNC(=O)/C(C#N)=C/c1c(C)[nH]c2ccccc12 |  | inactive |  |
| CCNC(=O)/C(C#N)=C/c1c(C)[nH]c2ccccc12 |  | inactive |  |
| CN(C)CCCn1cc(CCC(=O)O)c2ccccc21 | 143 |  |  |
| Cc1cc2ccccc2n1CCCN(C)C | 300 |  |  |
| CN(C)CCn1cc(CC(=O)O)c2ccccc21 |  | inactive |  |
| CN(C)CCCn1ccc2ccccc21 | 300 |  |  |
| CN(C)CCCn1cc(C2=C(c3c[nH]c4ccccc34)C(=O)NC2=O)c2ccccc21 [GF-109203] | 100 |  |  |

The next lines start with results.

| IC50 [1] [µM] | inhibition (Ovis aries [2]) | Compound | further results |
| --- | --- | --- | --- |
| 300 |  | CCCCNC(=O)/C(C#N)=C/c1c(C)n(CCN(C)C)c2ccccc12 |  |
| 10.1 |  | CCCCCCCCCCNC(=O)/C(C#N)=C/c1c(C)n(CCN(C)C)c2ccccc12 | Activity (Dynamin-2 (Homo sapiens) [3]): Active; Activity (U2OS): Non-toxic |
|  | inactive | CCCCCCCCCCCCCCNC(=O)/C(C#N)=C/c1c(C)[nH]c2ccccc12 |  |
| 52 |  | CCCCCCCCCCCCCCNC(=O)/C(C#N)=C/c1c(C)n(CCCN(C)C)c2ccccc12 |  |
|  | inactive | CCCNC(=O)/C(C#N)=C/c1c(C)n(CCCN(C)C)c2ccccc12 |  |
| 32 |  | CCCCCCCCCCCCNC(=O)/C(C#N)=C/c1c(C)n(CCN(C)C)c2ccccc12 |  |
| 7.69 |  | CCCCCCNC(=O)/C(C#N)=C/c1c(C)n(CCN(C)C)c2ccccc12 |  |
|  | inactive | CCCCCCCCCCNC(=O)/C(C#N)=C/c1c(C)[nH]c2ccccc12 |  |
| 38 |  | CCCCCCCCCCCCCCNC(=O)/C(C#N)=C/c1c(C)n(CCN(C)C)c2ccccc12 |  |
|  | inactive | CCNC(=O)/C(C#N)=C/c1c(C)n(CCN(C)C)c2ccccc12 |  |
| 254 |  | COc1ccc(CNC(=O)/C(C#N)=C/c2c(C)n(CCN(C)C)c3ccccc23)cc1 |  |
| 201 |  | Cc1c(/C=C(\C#N)C(=O)NCc2ccccc2)c2ccccc2n1CCCN(C)C |  |
|  | inactive | CCCNC(=O)/C(C#N)=C/c1c(C)n(CCN(C)C)c2ccccc12 |  |
|  | inactive | CCCCCCCCCCCCNC(=O)/C(C#N)=C/c1c(C)[nH]c2ccccc12 |  |
|  | inactive | CCCCCCNC(=O)/C(C#N)=C/c1c(C)[nH]c2ccccc12 |  |
|  | inactive | CCCCCCCCNC(=O)/C(C#N)=C/c1c(C)[nH]c2ccccc12 |  |
|  | inactive | CCNC(=O)/C(C#N)=C/c1c(C)n(CCCN(C)C)c2ccccc12 |  |
| 9.05 |  | CCCCCCCCNC(=O)/C(C#N)=C/c1c(C)n(CCN(C)C)c2ccccc12 | Activity (Dynamin-2 (Homo sapiens) [3]): Active; Activity (U2OS): Non-toxic |
| 196 |  | Cc1c(/C=C(\C#N)C(=O)NCc2ccccc2)c2ccccc2n1CCN(C)C |  |
| 3.33 |  | CCCCCCCCNC(=O)/C(C#N)=C/c1c(C)n(CCCN(C)C)c2ccccc12 | Activity (Ovis aries [4]): Active; Activity (Dynamin-2 (Homo sapiens) [5]): Active; Activity (Dynamin-2 (Homo sapiens) [3]): Active; Activity (U2OS): Non-toxic |
| 6.62 |  | CCCCCCNC(=O)/C(C#N)=C/c1c(C)n(CCCN(C)C)c2ccccc12 | Activity (Dynamin-2 (Homo sapiens) [3]): Active; Activity (U2OS): Non-toxic |
|  | inactive | CCCCNC(=O)/C(C#N)=C/c1c(C)n(CCCN(C)C)c2ccccc12 |  |
| 222 |  | COc1ccc(CNC(=O)/C(C#N)=C/c2c(C)n(CCCN(C)C)c3ccccc23)cc1 |  |
| 1.3 |  | CCCCCCCCNC(=O)/C(C#N)=C/c1cn(CCCN(C)C)c2ccccc12 | viability at 10 µM [6]: > 98%; viability at 10 µM [7]: > 98%; Activity (Dynamin-2 (Homo sapiens) [5]): Active; Activity (Dynamin-2 (Homo sapiens) [3]): Active; Activity (U2OS): Non-toxic |

From ChEMBL document CHEMBL1136965, “Inhibition of dynamin mediated endocytosis by the dynoles--synthesis and functional activity of a family of indoles” (J Med Chem, 2009)
